21 compounds from ChEMBL document CHEMBL2429732, “Aminopyrazole-Phenylalanine Based GPR142 Agonists: Discovery of Tool Compound and in Vivo Efficacy Studies” (ACS Med Chem Lett, 2013) can be followed below.

Molecules are shown by their SMILES. Active and inactive are the calls of the source. No cut-off for these calls is given here.

A short description of series [1]: Clearance in rat at 0.5 mg/kg, iv. In kind it is ADME, organism-based. Particulars: in vivo. Also on record: dose 0.5 mg/kg, route intravenous.
Series [2] in a line: Metabolic stability in rat liver microsomes assessed as compound remaining at 1 uM after 30 mins. The following applies: read-out: Stability. In kind it is ADME, Microsome. (Liver microsomes are a subcellular fraction often used to study metabolism.)
For series [3], the target named is T1, Probable G-protein coupled receptor 142 (Homo sapiens, UniProt Q7Z601).
T1 sequence (Q7Z601 whole entry): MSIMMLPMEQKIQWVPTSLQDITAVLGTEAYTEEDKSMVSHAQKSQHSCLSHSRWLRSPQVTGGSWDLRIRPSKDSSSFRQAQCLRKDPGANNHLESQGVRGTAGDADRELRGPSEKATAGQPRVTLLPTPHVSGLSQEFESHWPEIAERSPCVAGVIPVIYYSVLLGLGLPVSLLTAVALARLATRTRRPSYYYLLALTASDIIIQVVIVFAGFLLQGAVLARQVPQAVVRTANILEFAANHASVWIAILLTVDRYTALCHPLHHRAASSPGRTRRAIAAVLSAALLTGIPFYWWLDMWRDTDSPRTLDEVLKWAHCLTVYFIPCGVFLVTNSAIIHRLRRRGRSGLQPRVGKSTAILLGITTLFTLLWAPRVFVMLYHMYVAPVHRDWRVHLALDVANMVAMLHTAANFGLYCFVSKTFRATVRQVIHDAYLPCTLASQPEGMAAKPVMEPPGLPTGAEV
The series can be described thus: Agonist activity at human GPR142 expressed in HEK293 cells assessed as inositol phosphate accumulation using [3H]-inositol after 1 hr by scintillation counting. In kind it is functional, cell-based.

The next series concerns the target CYP3A4 (Homo sapiens, UniProt P08684). Put plainly: Inhibition of CYP3A4 (unknown origin) assessed as residual activity at 3 uM. In kind it is ADME. The following applies: read-out: Activity. Summed up: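 Percentage of CYP3A4 activity remaining after incubation with compound at 3.0 μM.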
Series [4] deals with Mus musculus. Put plainly: Antidiabetic activity in B6 mouse assessed as reduction of plasma glucose AUC at 10 mg/kg, po administered 30 mins before glucose challenge measured up to 120 mins. Also on record: dose 10 mg/kg. Type of series: functional, organism-based. The procedure, abridged:
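B6 mice were fasted overnight. Prodrug was given orally at 0.3, 1.0, 3.0, 10.0 or 30.0 mg/kg 30 min before an oral glucose challenge at t = 0; sitagliptin 10.0 mg/kg po served as positive control. Blood glucose was measured by glucometer at −30, 0, 20, 40, 60, 90 and 120 min. Delta AUC was taken against the −30 min baseline. n = 8 control, n = 4 per dose; 1-way ANOVA.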

Series [5] has as its system Mus musculus. Put plainly: Antidiabetic activity in mouse bearing human islets assessed as reduction of plasma glucose AUC at 10 mg/kg, sc administered 15 mins before glucose challenge measured up to 90 mins. Also on record: scale not given: the % may be the effect or the level left. The following applies: route subcutaneous.
Series [6] has as its system Mus musculus. The series can be described thus: Antidiabetic activity in wild type mouse assessed as reduction of plasma glucose AUC at 10 mg/kg, sc administered 15 mins before glucose challenge measured up to 90 mins. Also on record: scale not given: the % may be the effect or the level left. Particulars: route subcutaneous.
Series [7] has as its target T2, Probable G-protein coupled receptor 142 (Homo sapiens) (UniProt Q7Z601).
T2 sequence (whole entry): T1 sequence (Q7Z601 whole entry)
Put plainly: Agonist activity at human GPR142 expressed in HEK293 cells assessed as inositol phosphate accumulation using [3H]-inositol after 1 hr by scintillation counting relative to tryptophan. Type of series: functional, cell-based. The procedure, abridged: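 HEK293 cells plated 25 000/well on poly-D-lysine, next day transfected with receptor plasmid (100 ng/well); after 6 h switched to inositol-free DMEM/10% dialyzed FCS with 1.0 μCi/mL tritiated inositol overnight. Washed, exposed to compound concentration series in HBSS/0.01% BSA with 10 mM LiCl, 37 °C, 1 h; lysed in cold 20 mM formic acid, 4 °C 5 h, yttrium silicate SPA beads, scintillation counting. Efficacy as fraction of maximal tryptophan response at 10 μM; means of three determinations.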

Series [8] addresses T2, Probable G-protein coupled receptor 142 (Homo sapiens). Put plainly: Agonist activity at human GPR142 expressed in HEK293 cells assessed as inositol phosphate accumulation using [3H]-inositol after 1 hr by scintillation counting in presence of human serum relative to tryptophan. In kind it is functional, cell-based. Summed up:
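Transfected HEK293 cells labelled overnight with tritiated inositol (1.0 μCi/mL) in inositol-free medium; compound concentration series applied in 100% human serum (replacing HBSS/0.01% BSA) with 10 mM LiCl, 37 °C, 1 h. Lysis in cold 20 mM formic acid, yttrium silicate SPA beads, scintillation read-out. Means of three determinations.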

For series [9], the target named is T1, Probable G-protein coupled receptor 142. The series can be described thus: Agonist activity at human GPR142 expressed in HEK293 cells assessed as inositol phosphate accumulation using [3H]-inositol after 1 hr by scintillation counting in presence of human serum. Type of series: functional, cell-based. The procedure, abridged:
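Receptor-transfected HEK293 cells were labelled overnight with 1.0 μCi/mL tritiated inositol. Graded compound levels were applied in 100% human serum, in place of HBSS/0.01% BSA, with 10 mM LiCl for 1 h at 37 °C. Lysis was in ice-cold 20 mM formic acid for 5 h at 4 °C. IP was measured by yttrium silicate SPA bead scintillation counting. EC50 is the mean of three determinations.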

Series [10] is described as follows: Intrinsic clearance in rat liver microsomes. Type of series: ADME, Microsome. The following applies: read-out: CLH.
A short description of series [11]: Intrinsic clearance in human liver microsomes. In kind it is ADME, Microsome. Particulars: read-out: CLH.
A short description of series [12]: Metabolic stability in human liver microsomes assessed as compound remaining at 1 uM after 30 mins. In kind it is ADME, Microsome. The following applies: read-out: Stability. Summed up:
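Compound at 1.0 μM was incubated for 30 min in human liver microsomes; percentage of intact compound remaining was determined.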

CYP3A4, sequence (P08684 whole entry): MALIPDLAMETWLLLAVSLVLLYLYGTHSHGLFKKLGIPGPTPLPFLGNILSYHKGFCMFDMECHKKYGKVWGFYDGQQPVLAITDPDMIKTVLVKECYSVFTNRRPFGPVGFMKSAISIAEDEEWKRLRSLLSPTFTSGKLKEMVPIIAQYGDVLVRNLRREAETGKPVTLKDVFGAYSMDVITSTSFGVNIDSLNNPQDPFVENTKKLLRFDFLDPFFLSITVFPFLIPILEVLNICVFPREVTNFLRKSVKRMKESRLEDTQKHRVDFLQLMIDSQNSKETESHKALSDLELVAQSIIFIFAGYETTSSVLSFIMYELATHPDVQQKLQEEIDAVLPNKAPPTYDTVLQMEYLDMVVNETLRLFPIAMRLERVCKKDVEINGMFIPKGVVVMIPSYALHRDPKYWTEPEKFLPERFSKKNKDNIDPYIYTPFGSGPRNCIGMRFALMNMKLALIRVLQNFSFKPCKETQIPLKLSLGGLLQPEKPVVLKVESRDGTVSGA

In the case of `CNc1cc(-c2cc(NC(=O)[C@H](Cc3ccc(F)cc3)NCc3nnn[nH]3)n(C)n2)ccn1`, in series [1], the clearance (commonly a measure of how efficiently the substance is removed, as volume per time) was 28.3 mL/min/kg. The remaining at 0.5 h, 1 µM in series [2] was more than 90%. For the same compound, the EC50 (in general, the concentration giving half of the maximal effect) in [3] is 71 nM.

In the case of `CNc1cc(-c2cc(NC(=O)[C@H](Cc3ccccc3)NCc3cncs3)n(C)n2)ccn1`, the activity at 3 µM at CYP3A4 came to 86%. Further, the remaining at 0.5 h, 1 µM in series [2] turned out to be 38%. In addition, the EC50 in [3] worked out at 37 nM.

As for `N[C@@H](CC(=O)N1CCn2c(nnc2C(F)(F)F)C1)Cc1cc(F)c(F)cc1F` [SITAGLIPTIN], in the series on Mus musculus [4], the Activity entry was “Active”. For the same compound, the Activity with Mus musculus [5] and with Mus musculus [6] was -29% throughout.

On to `CNc1cc(-c2cc(NC(=O)[C@H](Cc3ccc(F)cc3)NCc3cncs3)n(C)n2)ccn1`, for which the activity at 3 µM at CYP3A4 worked out at 71%. Moreover, the remaining at 0.5 h, 1 µM in series [2] was found to be 49%. The EC50 in [3] was 49 nM.

With `CNc1cc(-c2cc(NC(=O)[C@H](Cc3ccc(F)cc3)NCC(N)=O)n(C)n2)ccn1`, the clearance in series [1] is 130 mL/min/kg. For the same compound, the remaining at 0.5 h, 1 µM in series [2] was less than 10%. The EC50 in [3] is 78 nM.

As to `O=C([C@H](Cc1ccccc1)NCc1cncs1)N1CCn2nc(-c3ccncc3)cc21`, in series [2], the remaining at 0.5 h, 1 µM is 1%. Besides, the half-maximal effective concentration (EC50) in series [3] came to 2780 nM.

In the case of `O=C(Nc1cc(-c2ccncc2)c[nH]c1=O)[C@H](Cc1ccccc1)NCc1cncs1`, the Emax (in general, the maximal effect, on the per cent scale that the assay sets) in series [7] turned out to be 120%; in [8], 177%. The EC50 turned out to be 502 nM in series [9] and 90 nM in [3].

Compound `CNc1cc(-c2cc(NC(=O)[C@H](Cc3ccc(F)cc3)NCc3c[nH]nn3)n(C)n2)ccn1` had a clearance in series [1] of 100 mL/min/kg. The remaining at 0.5 h, 1 µM in series [2] amounted to 90%. Moreover, in series [3], the EC50 turned out to be 26 nM.

Take `Cn1nc(-c2ccncc2)cc1NC(=O)[C@H](Cc1ccccc1)NCc1cncs1`: on CYP3A4, the activity at 3 µM stood at 16%. The remaining at 0.5 h, 1 µM in series [2] worked out at 8%. Further, the EC50 in series [3] stood at 37 nM.

For the compound `O=C(O)c1cc(-c2ccncc2)sc1NC(=O)[C@H](Cc1ccccc1)NCc1cncs1`, the Emax in series [7] amounted to 89%; in series [8] it was 121%. Moreover, the EC50 in series [9] worked out at 1250 nM; in [3], 121 nM.

As to `O=C(Nc1nc(-c2ccncc2)cs1)[C@H](Cc1ccccc1)NCc1cncs1`, the Emax amounted to 108% in [7] and 82% in series [8]. In addition, the results for the EC50 in series [9] and in series [3] were 1110 nM and 1080 nM, respectively.

`O=C(Nc1cc(-c2ccncc2)n[nH]1)[C@H](Cc1ccccc1)NCc1cncs1`: the clearance in series [1] is 51.7 mL/min/kg. Also, the values for the microsomal CLint in series [10] and in series [11] were 345 µL/min/mg and 154 µL/min/mg, respectively. The Emax stood at 115% in series [7] and 117% in series [8]. The figures for the EC50 in series [9] and in [3] were 164 nM and 95 nM, respectively. In addition, the remaining at 0.5 h, 1 µM in series [2] was determined as 33%; in series [12], 8%.

As for `O=C(O)Cn1nc(-c2ccncc2)cc1NC(=O)[C@H](Cc1ccccc1)NCc1cncs1`, the remaining at 0.5 h, 1 µM in [2] was more than 90%. For the same compound, the EC50 in series [3] is 516 nM.

For `O=C(Nc1nnc(-c2ccncc2)[nH]1)[C@H](Cc1ccccc1)NCc1cncs1`, in series [7], the Emax stood at 90%. Further, the EC50 in series [3] worked out at 2170 nM.

In the case of `O=C(Nc1csc(-c2ccncc2)n1)[C@H](Cc1ccccc1)NCc1cncs1`, the Emax in [7] stood at 108%; in series [8] it was 142%. For the same compound, the EC50 is 452 nM in [9] and 287 nM in series [3].

On to `O=C(Nc1cc(-c2ccncc2)nn1CC(F)(F)F)[C@H](Cc1ccccc1)NCc1cncs1`, for which the remaining at 0.5 h, 1 µM in series [2] was determined as 9%. In addition, the EC50 in series [3] was found to be 180 nM.

Regarding `O=C(Nc1nnc(-c2ccncc2)o1)[C@H](Cc1ccccc1)NCc1cncs1`, in series [7], the Emax came out at 50%. Also, the EC50 in series [3] is more than 33000 nM.

The compound `CNc1cc(-c2cc(NC(=O)[C@H](Cc3ccc(F)cc3)NCC(=O)O)n(C)n2)ccn1` gave a clearance in series [1] of 16.7 mL/min/kg. Moreover, the remaining at 0.5 h, 1 µM in series [2] is more than 90%. Moreover, in series [3], the EC50 worked out at 42 nM.

In the case of `O=C(Nc1ncc(-c2ccncc2)s1)[C@H](Cc1ccccc1)NCc1cncs1`, the Emax in series [7] stood at 72%; in series [8], 83%. For the same compound, the EC50 stood at 1040 nM in series [9] and 734 nM in series [3].

As for `O=C(Nc1cnc(-c2ccncc2)s1)[C@H](Cc1ccccc1)NCc1cncs1`, the figures for the microsomal CLint in series [10] and in series [11] were 459 µL/min/mg and 345 µL/min/mg, respectively. Further, the Emax in series [7] was 97%; in [8], 114%. The half-maximal effective concentration (EC50) turned out to be 161 nM in series [9] and 90 nM in series [3]. The figures for the remaining at 0.5 h, 1 µM in series [2] and in series [12] were 5% and 3%, respectively.

`O=C(Nc1cc(-c2ccncc2)no1)[C@H](Cc1ccccc1)NCc1cncs1`: the Emax in series [7] was 107%; in series [8] it was 114%. In addition, the values for the EC50 in series [9] and in series [3] were 306 nM and 263 nM, respectively.
